The values that follow come from ChEMBL document CHEMBL3864151, “Discovery of imidazopyridazines as potent Pim-1/2 kinase inhibitors” (Bioorg Med Chem Lett, 2016).

Structures are written as SMILES. Activity calls are given as the source filed them. No cut-off for these calls is given here.

The nature of data set [1]: Antiproliferative activity against human MOLP8 cells after 72 hrs by CellTiter-Glo assay. Type of data set: functional, cell-based. To be noted: MOLP-8, 72 h.
A short description of data set [2]: Oral bioavailability in Sprague-Dawley rat at 5 mg/kg. Type of data set: ADME, organism-based. The note with it: in vivo. The method in brief:
(§1)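 Male Sprague Dawley rats, 3 animals per dosing route, mean values. iv dose 2 mg/kg as a solution in DMSO; po dose 5 mg/kg in 1% Tween 80, 2% HPMC, 97% water/methanesulfonic acid pH 2.2.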

Data set [3] has as its system Receptor-type tyrosine-protein kinase FLT3 (Homo sapiens), P36888 [D835Y]. The data set is described as follows: Competitive binding affinity to partial length […] human FLT3 D835Y expressed in bacterial expression system at 10 uM by kinomescan method relative to control. A digest of the protocol: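 Single-concentration (10 µM) screen in the scanMAX competition-binding panel of protein and lipid kinases and their common mutants. Binding is expressed as percentage of control (POC).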

Data set [4] is described as follows: Antiproliferative activity against human KMS28BM cells after 72 hrs by CellTiter-Glo assay. The note with it: KMS-28BM. Type of data set: functional, cell-based. A general note: ATP-based viability assays read luminescence as a measure of living cells.
Data set [5] deals with Mitogen-activated protein kinase 13 (Homo sapiens) (UniProt O15264). Put plainly: Competitive binding affinity to full length wild type human p38delta expressed in bacterial expression system at 10 uM by kinomescan method relative to control. A digest of the protocol:
(§2)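 DiscoveRX scanMAX kinase panel of protein and lipid kinases and common mutants; competitive binding of compound at 10 µM expressed as percentage of control (POC).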

Data set [6] can be described thus: Antiproliferative activity against human KMS12PE cells after 72 hrs by CellTiter-Glo assay. The note with it: KMS-12-PE. Type of data set: functional, cell-based.
The test system of data set [7] is KMS-12-BM. The data set is described as follows: Induction of apoptosis in human KMS-12-BM cells assessed as increase in cleaved caspase 6 levels at […] after 4 to 72 hrs by Western blot method. The format is functional, cell-based. A general note: A western blot detects proteins with antibodies after separation by electrophoresis.
Data set [8] in a line: Antiproliferative activity against human U266B1 cells harboring BRAF mutant after 72 hrs by CellTiter-Glo assay. The format is functional, cell-based. The note with it: U-266, 72 h.
Data set [9] has as its target Glycogen synthase kinase-3 beta (Homo sapiens) (UniProt P49841). Put plainly: Competitive binding affinity to full length wild type human GSK3B expressed in mammalian expression system at 10 uM by kinomescan method relative to control. A digest of the protocol: as §2
The nature of data set [10]: Effect on total BAD levels in human KMS-12-BM cells at […] after 4 to 72 hrs by Western blot method. Type of data set: ADME, cell-based.
Data set [11] is described as follows: Clearance in Sprague-Dawley rat at 2 mg/kg, iv relative to liver blood flow. The format is ADME, organism-based. To be noted: in vivo. The method in brief:
as §1

Data set [12] has as its target Homeodomain-interacting protein kinase 1 (Homo sapiens) (UniProt Q86Z02). Put plainly: Competitive binding affinity to partial length wild type human HIPK1 expressed in mammalian expression system at 10 uM by kinomescan method relative to control. The method in brief:
as §2

A short description of data set [13]: Mean residence time in Sprague-Dawley rat at 2 mg/kg, iv. The format is ADME, organism-based. To be noted: in vivo. A digest of the protocol:
as §1

The target of data set [14] is Casein kinase II subunit alpha' (Homo sapiens) (UniProt P19784). The data set is described as follows: Competitive binding affinity to full length wild type human CSNK2A2 expressed in mammalian expression system at 10 uM by kinomescan method relative to control. The method in brief: as §2
The nature of data set [15]: Antiproliferative activity against human KMS-12-BM cells after 72 hrs by CellTiter-Glo assay. Type of data set: functional, cell-based.
The nature of data set [16]: Antiproliferative activity against human RPMI8226 cells after 72 hrs by CellTiter-Glo assay. Type of data set: functional, cell-based. The note with it: RPMI-8226, 72 h.

The term IC50 denotes the midpoint of a concentration-inhibition curve. Higher therefore signals weaker potency. The MRT is a mean duration of stay, worked out from the concentration-time curve. With `C[C@@H]1C[C@H](N)CN(c2ccncc2Nc2ncc3ccc(-c4c(F)cccc4F)nn23)C1`, the concentration for half-maximal inhibition (IC50) in [1] worked out at 58 nM; in data set [4], 86 nM; in [6], 130 nM; in [8], 10000 nM; in data set [15], 216 nM; in data set [16] it was 569 nM. In addition, in data set [2], the F is listed as 17%. In addition, the Activity in data set [3] was 6.1%; in [5], 8.4%; in data set [9] it was 2.3%; in [10] it was “Non-Toxic”; in [12], 7%; in data set [14], 2%. In addition, the outcome in [7] was Active. In addition, the CL in data set [11] was 40%. The same molecule displayed an MRT in [13] of 4.3 h.
